Reference: ChEMBL document CHEMBL4190388, “Discovery and Optimization of Indolyl-Containing 4-Hydroxy-2-Pyridone Type II DNA Topoisomerase Inhibitors Active against Multidrug Resistant Gram-negative Bacteria” (J Med Chem, 2018)
pIC50: −log10 of the molar value. Converted amounts (≈) assume the structure as drawn.

Legend:
Acinetobacter baumannii [1] = experiment: Antibacterial activity against fluoroquinolone resistant Acinetobacter baumannii isolate MMX2240 by CLSI M100-S17 protocol based method; type: functional
Escherichia coli [2] = experiment: Antibacterial activity against wild type Escherichia coli ATCC 25922 in presence of HSA by CLSI M100-S17 protocol based method; type: functional
Escherichia coli [3] = experiment: Selectivity ratio of MIC for wild type Escherichia coli ATCC 25922 in presence of HSA to MIC for wild type Escherichia coli ATCC 25922; type: functional
Escherichia coli [4] = experiment: Antibacterial activity against wild type Escherichia coli ATCC 25922 by CLSI M100-S17 protocol based method; type: functional
Escherichia coli [5] = experiment: Antibacterial activity against fluoroquinolone resistant Escherichia coli SKM18 by CLSI M100-S17 protocol based method; type: functional
Escherichia coli [6] = experiment: Antibacterial activity against quinolone resistance Escherichia coli isolate ELZ4251 harboring gyrA/parC mutant by CLSI M100-S17 protocol based method; type: functional
Klebsiella pneumoniae = experiment: Antibacterial activity against wild type Klebsiella pneumoniae ATCC 35657 by CLSI M100-S17 protocol based method; type: functional
Acinetobacter baumannii [7] = experiment: Antibacterial activity against wild type Acinetobacter baumannii ATCC BAA-747 by CLSI M100-S17 protocol based method; type: functional
Mus musculus [8] = experiment: Terminal half life in CD1 mouse plasma at 10 mg/kg, iv by LC-MS/MS analysis; type: ADME, organism-based; details: in vivo
Escherichia coli [9] = experiment: Antibacterial activity against quinolone resistant Escherichia coli by broth microdilution method; type: functional; details: Escherichia coli
Procedure, shortened: (§1)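 MICs were determined by CLSI broth methods, except that organisms were grown in brain–heart–infusion medium. The panel comprised wild-type and resistant E. coli and A. baumannii strains, including 12 strains whose details are given by reference.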

Acinetobacter baumannii [10] = experiment: Antibacterial activity against beta-lactam resistant Acinetobacter baumannii by broth microdilution method; type: functional; details: Acinetobacter baumannii; procedure, shortened: as §1
Acinetobacter baumannii [11] = experiment: Antibacterial activity against quinolone resistant Acinetobacter baumannii by broth microdilution method; type: functional; details: Acinetobacter baumannii; procedure, shortened: as §1
Mus musculus [12] = experiment: AUC (0 to 24 hrs) in CD1 mouse plasma at 10 mg/kg, iv by LC-MS/MS analysis; type: ADME, organism-based; set-up: time < 24 hr, dose 10 mg/kg, route intravenous; details: in vivo
Procedure, shortened: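 CD-1 mice given a single 10 mg/kg iv dose (n = 3), in either 10% DMSO plus 1% Tween 80 in pH 8.0 phosphate buffer or 20% (2-hydroxypropyl)-β-cyclodextrin in pH 4.0 citrate buffer; plasma exposure measured.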

[13] = Fraction unbound in mouse plasma at 1 uM by equilibrium dialysis method; type: ADME, cell-free
Acinetobacter baumannii [14] = experiment: Antibacterial activity against multidrug resistant Acinetobacter baumannii by broth microdilution method; type: functional; details: Acinetobacter baumannii; procedure, shortened: as §1
Mus musculus [15] = experiment: Volume of distribution at steady state in CD1 mouse plasma at 10 mg/kg, iv by LC-MS/MS analysis; type: ADME, organism-based; details: in vivo
Escherichia coli [16] = experiment: Antibacterial activity against multidrug resistant Escherichia coli by broth microdilution method; type: functional; details: Escherichia coli; procedure, shortened: as §1
Acinetobacter baumannii [17] = experiment: Antibacterial activity against aminoglycoside resistant Acinetobacter baumannii by broth microdilution method; type: functional; details: Acinetobacter baumannii; procedure, shortened: as §1
Acinetobacter baumannii [18] = experiment: Antibacterial activity against carbapenem resistant Acinetobacter baumannii by broth microdilution method; type: functional; details: Acinetobacter baumannii; procedure, shortened: as §1
Escherichia coli [19] = experiment: Antibacterial activity against wild type Escherichia coli by broth microdilution method; type: functional; procedure, shortened: as §1
Escherichia coli [20] = experiment: Antibacterial activity against beta-lactam resistant Escherichia coli by broth microdilution method; type: functional; details: Escherichia coli; procedure, shortened: as §1
Acinetobacter baumannii [21] = experiment: Antibacterial activity against wild type Acinetobacter baumannii by broth microdilution method; type: functional; procedure, shortened: as §1
Escherichia coli [22] = experiment: Antibacterial activity against aminoglycoside resistant Escherichia coli by broth microdilution method; type: functional; details: Escherichia coli; procedure, shortened: as §1
[23] = Inhibition of Escherichia coli DNA topoisomerase 4 assessed as reduction in decatenation activity using kinetoplast concatenated DNA as substrate after 30 mins by picogreen dye based fluorescence assay
[24] = Inhibition of His tagged Escherichia coli ATCC 25922 DNA gyrase A expressed in Escherichia coli BL21 (DE3) pLysS cells assessed as reduction in enzyme-mediated supercoiling of relaxed plasmid DNA pNO1 after 30 mins in presence of biotinylated TFO1 by fluorescence assay

Compound: CC(C)NCc1cc2cc3c(cc2n1C)SCCc1c-3[nH]c(=O)c(C(=O)O)c1O
- MIC (Acinetobacter baumannii [1]): 3.9 µg/mL (≈ 9.43 µM)
- MIC (Escherichia coli [2]): 15.6 µg/mL
- Ratio (Escherichia coli [3]): 8 - 16
- MIC (Escherichia coli [4]): 2 µg/mL (≈ 4.84 µM)
- MIC (Escherichia coli [5]): 1 µg/mL (≈ 2.42 µM)
- MIC (Escherichia coli [6]): 3.1 µg/mL (≈ 7.5 µM)
- MIC (Klebsiella pneumoniae): 2 µg/mL (≈ 4.84 µM)
- MIC (Acinetobacter baumannii [7]): 2 µg/mL (≈ 4.84 µM)

Compound: CN(C)Cc1cc2cc3c(cc2n1C)OCCc1c-3[nH]c(=O)c(C(=O)O)c1O
- beta t1/2 (Mus musculus [8]): 3.1 h
- MIC (Acinetobacter baumannii [1]): 3.9 µg/mL (≈ 10.2 µM)
- MIC50 (Escherichia coli [9]): 0.5 µg/mL (≈ 1.3 µM)
- MIC90 (Escherichia coli [9]): 2 µg/mL (≈ 5.22 µM)
- MIC (Escherichia coli [9]; read-out: MIC): 0.25 to 8 µg/mL (≈ 0.652 to 20.9 µM)
- MIC50 (Acinetobacter baumannii [10]): 2 µg/mL (≈ 5.22 µM)
- MIC90 (Acinetobacter baumannii [10]): 16 µg/mL (≈ 41.7 µM)
- MIC50 (Acinetobacter baumannii [11]): 2 µg/mL (≈ 5.22 µM)
- MIC90 (Acinetobacter baumannii [11]): 16 µg/mL (≈ 41.7 µM)
- AUC (Mus musculus [12]): 2930 ng·h/mL
- MIC (Escherichia coli [2]): 2 µg/mL
- Ratio (Escherichia coli [3]): 2 - 4
- MIC (Escherichia coli [4]): 1 µg/mL (≈ 2.61 µM)
- Fu [13]: 0.21
- MIC (Escherichia coli [5]): 1 µg/mL (≈ 2.61 µM)
- MIC (Escherichia coli [6]): 1.6 µg/mL (≈ 4.17 µM)
- MIC50 (Acinetobacter baumannii [14]): 2 µg/mL (≈ 5.22 µM)
- MIC90 (Acinetobacter baumannii [14]): 16 µg/mL (≈ 41.7 µM)
- Vdss (Mus musculus [15]): 7.6 L/kg
- MIC50 (Escherichia coli [16]): 0.5 µg/mL (≈ 1.3 µM)
- MIC90 (Escherichia coli [16]): 2 µg/mL (≈ 5.22 µM)
- MIC (Escherichia coli [16]; read-out: MIC): 0.25 to 8 µg/mL (≈ 0.652 to 20.9 µM)
- MIC (Klebsiella pneumoniae): 1 µg/mL (≈ 2.61 µM)
- MIC50 (Acinetobacter baumannii [17]): 2 µg/mL (≈ 5.22 µM)
- MIC90 (Acinetobacter baumannii [17]): 16 µg/mL (≈ 41.7 µM)
- MIC50 (Acinetobacter baumannii [18]): 2 µg/mL (≈ 5.22 µM)
- MIC90 (Acinetobacter baumannii [18]): 16 µg/mL (≈ 41.7 µM)
- MIC50 (Escherichia coli [19]): 0.5 µg/mL (≈ 1.3 µM)
- MIC90 (Escherichia coli [19]): 2 µg/mL (≈ 5.22 µM)
- MIC50 (Escherichia coli [20]): 0.5 µg/mL (≈ 1.3 µM)
- MIC90 (Escherichia coli [20]): 2 µg/mL (≈ 5.22 µM)
- MIC (Escherichia coli [20]; read-out: MIC): 0.25 to 8 µg/mL (≈ 0.652 to 20.9 µM)
- MIC (Acinetobacter baumannii [7]): 2 µg/mL (≈ 5.22 µM)
- MIC (Acinetobacter baumannii [21]): 0.25 to 16 µg/mL (≈ 0.652 to 41.7 µM)
- MIC50 (Acinetobacter baumannii [21]): 2 µg/mL (≈ 5.22 µM)
- MIC90 (Acinetobacter baumannii [21]): 16 µg/mL (≈ 41.7 µM)
- MIC50 (Escherichia coli [22]): 0.5 µg/mL (≈ 1.3 µM)
- MIC90 (Escherichia coli [22]): 2 µg/mL (≈ 5.22 µM)
- MIC (Escherichia coli [22]; read-out: MIC): 0.25 to 8 µg/mL (≈ 0.652 to 20.9 µM)

Compound: CCc1c(-c2ccc3c(ccn3C)c2)[nH]c(=O)c(C(=O)O)c1O
- MIC (Acinetobacter baumannii [1]): 0.78 µg/mL (≈ 2.5 µM)
- MIC (Escherichia coli [2]): > 62.5 µg/mL
- Ratio (Escherichia coli [3]): >40
- MIC (Escherichia coli [4]): 0.78 µg/mL (≈ 2.5 µM)
- MIC (Escherichia coli [5]): 3.1 µg/mL (≈ 9.93 µM)
- MIC (Escherichia coli [6]): 6.3 µg/mL (≈ 20.2 µM)
- MIC (Klebsiella pneumoniae): 3.1 µg/mL (≈ 9.93 µM)
- MIC (Acinetobacter baumannii [7]): 0.78 µg/mL (≈ 2.5 µM)

Compound: CCNCc1cc2cc3c(cc2n1C)CCCCc1c-3[nH]c(=O)c(C(=O)O)c1O
- pIC50 [23]: 4.82
- pIC50 [24]: 6.10
- MIC (Escherichia coli [4]): 0.78 µg/mL (≈ 1.97 µM)
- MIC (Escherichia coli [5]): 3.1 µg/mL (≈ 7.84 µM)
